These results are taken from PubChem BioAssay AID504623 (Broad Institute, 2011).

Records with an inconclusive call do not appear. Activity calls are given as the source filed them.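 The calls were made as follows: active = mean replicate inhibition of at least 25% with at least 60% of replicates reaching that level; inconclusive = only one of the two criteria is met; inactive = neither criterion met.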

In this test the test system is SUM159 tumorsphere formation, imaging count, 8-9 days. In words: blockade of breast tumor sphere growth – imaging, SUM159 cells, single point, dry powder, orthogonal assay for breast cancer stem cell project, late-stage follow-up (AID 504623). Particulars: at 25 µM; stronger effect = higher value. An outline of the steps: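 Material: SUM159 cells forming tumorspheres in methylcellulose suspension; Quantity: 1000 cells/well; Buffer or medium: medium plus 0.5% methylcellulose; Compound: single dose, 200 nL pinned compound; Incubation: Sphere formation over 8 days at 37 °C, 5% CO2; Technique: Brightfield imaging at 2x, 9 sites/well; Format: Ultra-low-attachment multiwell plate.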

The inhibition is the change of the read-out against control, counted positive when it falls. `COc1cccc(OCc2ccc(C(=O)Nc3nc(C)cs3)o2)c1`: the inhibition is -6.02% (inactive).
To `Cc1csc(NC(=O)c2ccc(COc3cccc(C#N)c3)o2)n1` belongs 44.2%; to `Cc1cc(Cl)ccc1OCC(=O)N/N=C/c1ccc[nH]1`, 3.98% (inactive).
To `Cc1csc(NC(=O)c2ccc(COc3cccc(Cl)c3)o2)n1` belongs 19.5% (inactive); to `CC(C)(C)c1ccc2c(c1)OC(C(=O)N/N=C/c1ccc[nH]1)CO2` (centres undefined), 34.1%.
Then `CC(C)c1ccc(/C=C/C(=O)NC2=NCCS2)cc1`, with 10.4% (inactive); and `O=C(COc1c(Cl)cc(Cl)cc1Cl)N/N=C/c1ccc[nH]1`, with -7.47% (inactive); and `Cc1csc(NC(=O)c2ccc(COc3ccccc3F)o2)n1`, with 4.83% (inactive).
Turning to `CC(C)(C)c1ccc(C2CC2C(=O)N/N=C/c2ccc[nH]2)cc1` (centres undefined), the inhibition is 62.8%.
To `Cc1csc(NC(=O)c2ccc(COc3cccc(OC(F)(F)F)c3)o2)n1` belongs 22.2% (inactive); to `O=C(/C=C/c1ccc(-c2ccccc2)cc1)NC1=NCCS1`, 4.08% (inactive); to `Cc1csc(NC(=O)c2ccc(COc3ccccc3)o2)n1`, 21.4% (inactive).
To `O=C(COc1ccc(Cl)cc1Cl)N/N=C/c1ccc[nH]1` belongs -22.3% (inactive); to `CC(C)c1ccc(/C=C/C(=O)Nc2ccccc2)cc1`, 62.4%.
